From PubChem BioAssay
Most compounds without a hit are left out; they make up all but 3% or so of the library.
beta cell repl: inducers of MIN6 beta-cell proliferation, primary screen, ATP luminescence, uHTS. MIN6 cells proliferation, ATPlite luminescence, 48 h; cells starved in 0.2% serum; 100% = growth in 10% serum. proliferation, % at 10 µM. 0.29% of 330,000 active. AID 2380, 2010;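 active = compounds whose signal lies at least 3.5 SD above the mean of all wells on their plate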;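 also: 0% = DMSO-treated cells in low-serum medium and 100% = 10% serum control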
hiPSC survival: enhancers of single-cell hiPSC survival, primary screen, ATPlite luminescence | 100% = ROCK inhibitor wells, 0% = DMSO | survival enhancement, % at 20 µM | 0.044% of 360,000 active; in the data active = survival enhancement above about 18%;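 also: cells exposed to compounds for 16 hours before the ATP read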
Apaf1 inhib: inhibitors of human Apaf-1 apoptosome, primary screen, biochemical, DEVD-Rh110 fluorescence, uHTS | Apoptotic protease-activating factor 1 (Homo sapiens), O14727 | reconstituted apoptosome caspase-3 activity | inhibition, % at 20 µM | 0.71% of 330,000 active | AID 489030, 2010; active = inhibition of at least 40% at 20 µM;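 also: plate controls were DMSO wells for no effect and DEVD-CHO caspase inhibitor wells for full effect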
Target sequence (O14727 whole entry, looked up): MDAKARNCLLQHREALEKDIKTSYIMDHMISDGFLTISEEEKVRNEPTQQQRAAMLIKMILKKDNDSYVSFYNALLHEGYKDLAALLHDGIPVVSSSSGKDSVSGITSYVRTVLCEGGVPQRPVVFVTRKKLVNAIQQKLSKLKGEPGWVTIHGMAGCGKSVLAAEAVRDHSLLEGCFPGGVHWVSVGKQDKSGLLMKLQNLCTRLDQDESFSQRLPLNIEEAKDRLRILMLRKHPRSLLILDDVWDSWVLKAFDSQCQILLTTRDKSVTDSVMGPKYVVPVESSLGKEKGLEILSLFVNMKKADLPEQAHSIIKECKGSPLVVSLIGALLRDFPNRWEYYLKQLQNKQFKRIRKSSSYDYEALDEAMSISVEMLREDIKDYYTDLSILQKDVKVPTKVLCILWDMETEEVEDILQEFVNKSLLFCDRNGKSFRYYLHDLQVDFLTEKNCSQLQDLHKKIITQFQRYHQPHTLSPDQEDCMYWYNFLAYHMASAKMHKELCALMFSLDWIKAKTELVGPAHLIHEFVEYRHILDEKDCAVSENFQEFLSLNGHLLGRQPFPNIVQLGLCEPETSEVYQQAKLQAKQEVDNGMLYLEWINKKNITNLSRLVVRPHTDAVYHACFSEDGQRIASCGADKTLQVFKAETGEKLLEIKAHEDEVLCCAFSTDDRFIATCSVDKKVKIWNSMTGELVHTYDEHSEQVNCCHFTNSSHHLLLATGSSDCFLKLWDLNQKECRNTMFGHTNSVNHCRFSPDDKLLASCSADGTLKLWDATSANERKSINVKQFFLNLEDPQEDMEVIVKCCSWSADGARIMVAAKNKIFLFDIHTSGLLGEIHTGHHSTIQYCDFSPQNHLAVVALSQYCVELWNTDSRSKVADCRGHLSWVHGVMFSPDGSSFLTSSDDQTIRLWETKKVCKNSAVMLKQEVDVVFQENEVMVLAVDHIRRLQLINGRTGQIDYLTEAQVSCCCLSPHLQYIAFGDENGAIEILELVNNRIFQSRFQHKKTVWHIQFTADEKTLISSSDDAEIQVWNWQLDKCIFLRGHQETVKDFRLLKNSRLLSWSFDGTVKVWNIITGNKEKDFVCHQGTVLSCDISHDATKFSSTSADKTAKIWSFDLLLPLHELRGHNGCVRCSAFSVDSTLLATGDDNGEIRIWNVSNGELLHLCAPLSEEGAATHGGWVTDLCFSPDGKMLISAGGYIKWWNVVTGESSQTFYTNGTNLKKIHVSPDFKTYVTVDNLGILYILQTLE
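System – cell-free apoptosome with Apaf-1, procaspase-3 and caspase-9 · Buffer or medium – pH 7.5 Hepes buffer with CHAPS, BSA, DTT · Also added – cytochrome c with DEVD-Rh110 · Times – 30 min compound preincubation, 50 min activation, room temperature · Technique – Rh110 fluorescence intensity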
MPTP block: mitochondrial permeability transition pore inhibitors, primary screen, biochemical, isolated mouse mitochondria, absorbance. Ca2+ swelling absorbance, 30 min. inhibition, % at 10 µM. 1.4% of 360,000 active. AID 602449, 2012;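 active = inhibition of 50% or more, scaled per plate between neutral and stimulator controls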;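 also: 0% = DMSO wells given calcium and 100% = 1 mM EGTA wells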
Granule exo inh: LAMP-1 surface exposure blockers, TALL-104 cells – cell-based, flow cytometry, MLPCN library, primary screen. TALL-104 LAMP-1 surface exposure; cells stimulated with thapsigargin and PMA. inhibition, % at 10 µM. 0.66% of 360,000 active. AID 651702, 2012;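 active = inhibition above about 55%, limit read from the data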
UBC13 polyUb: UBC13 polyubiquitin chain formation inhibitors, primary screen, biochemical, TR-FRET, uHTS. Ubiquitin-conjugating enzyme E2 N (Homo sapiens), P61088. inhibition, % at 20 µM. 0.47% of 330,000 active; in the data active = inhibition above about 45%, passing the limit was not always enough
Casp3 counter: CASP3 inhibitor validation, counterassay for project on UBE2N polyubiquitination blockers, biochemical, one dose; 4% of 1,400 active; shares compounds with UBC13 polyUb; Recombinant caspase-3, Caspase-Glo 3/7 luminescence, 60 min; AID 488856, 2010; inhibition, % at 20 µM;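 active = mean inhibition across replicates above about 26%, limit read from the data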;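 also: plate controls were DMSO with caspase-3 for no effect and DMSO wells lacking enzyme for full effect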
UBC13 conf: UBC13 polyubiquitination inhibitors, single-point retest, confirmation, biochemical, TR-FRET, single concentration; shares compounds with UBC13 polyUb; inhibition, % at 10 µM; 68% of 1,400 active; AID 488859, 2010; in the data active = inhibition above about 45%
Apaf-1 inh conf: Apaf-1 inhibitors, single-dose retest, confirmation, biochemical, fluorescence, DEVD-Rh110, 20 µM; shares compounds with Apaf1 inhib; reconstituted apoptosome, caspase-3 DEVD-Rh110 fluorescence; inhibition, % at 20 µM; 25% of 1,800 active;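 active = mean inhibition of at least 40% at 20 µM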;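 also: plate controls were DMSO wells for no effect and DEVD-CHO caspase inhibitor control wells for full effect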
Rh110 quench: Rh110 fluorescence interference by putative Apaf-1 inhibitors, confirmation, artefact control for Apaf-1 inhibitor project, biochemical, 20 µM; shares compounds with Apaf1 inhib; quenched caspase reaction; activation (fluorescence interference), % at 20 µM; 1,800 tested, under 10 active; AID 504615, 2011;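 active = signal rise of 40% or more at 20 µM, treated as a fluorescence artifact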
MPTP counter: fluorescence retest of MPTP screen hits in isolated mitochondria, single concentration; shares compounds with MPTP block; membrane potential, Rhodamine 123 fluorescence; inhibition, % at 10 µM; 78% of 5,000 active; AID 624504, 2012; in the data active = inhibition above about 22%;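 also: 0% = DMSO vehicle and 100% = positive control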
MPTP abs DR: mitochondrial permeability transition pore inhibitors, dose response, biochemical, absorbance, uHTS hits; shares compounds with MPTP block; isolated mitochondria swelling; IC50, µM; 58% of 780 active; in the data active = IC50 below about 20 µM
MPTP counter DR: fluorescent counter-screen in isolated mitochondria, dose response, counter-screen for MPTP inhibitor project, biochemical, fluorescence, uHTS hits. 49% of 780 active. isolated mitochondria counterscreen, fluorescence read-out. IC50, µM. shares compounds with MPTP block. AID 651564, 2012; in the data active = IC50 below about 80 µM
Granule exo CP1: inhibitors of lytic granule exocytosis, confirmation, TALL-104 cells, flow cytometry, Cherry Pick01; shares compounds with Granule exo inh; LAMP-1 externalization; stimulated with PMA plus thapsigargin; 11% of 1,500 active; inhibition, % at 10 µM; AID 651954, 2012; in the data active = inhibition above about 60%;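 also: 0% = stimulated vehicle wells and 100% = unstimulated wells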
The depositor's hits bear a star; . = no result shown.

SMILES	beta cell repl	hiPSC survival	Apaf1 inhib	MPTP block	Granule exo inh	UBC13 polyUb	Casp3 counter	UBC13 conf	others
NC(N)=Nc1ccc2[nH]c3c(c2c1)C[C@@]1(O)[C@H]2Cc4ccc(O)c5c4[C@@]1(CCN2CC1CC1)[C@H]3O5	-6.6	-1.9	-26.7	13.4	18.9	52.6*	-5.8	10.9
CCCCCN1C(=O)c2ccccc2[C@@]2(C(=O)OCC)Cc3cc(OC)ccc3[C@@H]12	.	-1.0	.	-2.8	12.1	.	.	.
COc1cc2c(c(OC)c1OC)-c1ccc(O)c(=O)cc1[C@@H](N)CC2	6.7	-0.5	-4.6	0.6	3.8	100.4*	0.7	93.2*
O=P1(NCCCl)OCCCN1CCCl (stereo not drawn)	-2.3	0.6	-6.3	-1.3	-1.8	45.8*	3.7	2.8
CCN(CC)CCCNC(=O)c1c(O)c2ccccc2n(Cc2ccccc2)c1=O	-5.1	-2.3	14.7	78.9*	16.7	52.8*	2.1	73.5*	MPTP counter=-6.8;MPTP abs DR=16.3*;MPTP counter DR=>80
CCCCCCCSc1cc(OC)c(CCNC)cc1OC	-3.6	-1.3	25.4	11.3	84.6*	50.7*	-2.2	62.1*	Granule exo CP1=48.3
CC(C)C[C@@H]1COc2cc(N3CCN(C)CC3)ccc2S(=O)(=O)N1	.	-1.0	.	0.9	-3.2	.	.	.
COC(=O)C1=C(c2ccc(OCc3ccccc3)cc2)C[C@@H]2CC[C@H]1N2C(=O)NC1CCN(Cc2ccccc2)CC1	-7.3	-3.9	57.7*	2.8	-5.9	55.0*	-3.4	30.2	Apaf-1 inh conf=22.6;Rh110 quench=10.0
CCC1(Cc2ccccc2)C(=O)NC(=S)N(C)C1=O (stereo not drawn)	.	-2.1	.	-0.6	0.6	.	.	.
CCCC1(CCO)C(=O)NC(=S)NC1=O	.	2.2	.	-1.3	1.1	.	.	.
COc1cccc(C(c2nnnn2Cc2ccccc2)N2CCC3(CC2)C(=O)NCN3c2ccccc2)c1OC (stereo not drawn)	.	-0.4	.	1.6	6.9	.	.	.
NC(N)=N/N=C/c1cn(-c2ccccc2)nc1-c1cccs1	-5.6	-0.8	40.9*	48.6	4.6	78.8*	2.1	85.1*	Apaf-1 inh conf=14.4;Rh110 quench=14.7
CCCCn1c(N)c(C(=O)OCCOC)c2nc3ccccc3nc21	-2.0	-0.8	24.3	1.2	-5.4	2.4	.	.
NC(Cc1ccc(F)cc1)c1csc(Nc2ccccn2)n1 (stereo not drawn)	.	-1.1	.	3.6	-3.8	.	.	.
O=c1[nH]c2ccccc2n1C1CCN(Cc2ccc(-c3nc4ccc(F)cc4nc3-c3ccccc3)cc2)CC1	.	-0.7	.	1.7	37.9	.	.	.
O=C1CCC[C@@H]2C[C@@]3(C[C@@H]4CCN1[C@H]24)Nc1cc(Cl)ccc1NC3=NCc1ccccc1	.	-2.8	.	-0.5	3.4	.	.	.
Cc1ncc(CN2CCCC(C(=O)c3ccc(C(C)(C)C)cc3)C2)s1 (stereo not drawn)	-6.0	0.9	11.0	75.0*	-0.3	4.4	.	.	MPTP counter=73.1*
Nc1c(C(=O)NCc2ccco2)c2nc3ccccc3nc2n1Cc1ccccc1	-6.0	0.7	23.2	1.7	21.7	-1.5	.	.
CC12CNCC(C)(CNC1)C2O (stereo not drawn)	-1.1	2.8	28.1	-0.3	-0.5	57.2*	0.0	0.7
CCOc1ccc(-n2c(-c3cccs3)nc3ccccc3c2=O)cc1	-2.6	-2.8	9.2	2.4	-0.4	5.5	.	.
O=[N+]([O-])c1ccc(NC2CCN(Cc3ccccc3)CC2)c2ccncc12	-3.8	-0.1	74.2*	0.8	6.6	-105.7	.	.	Apaf-1 inh conf=21.4;Rh110 quench=9.3
O=[N+]([O-])c1ccccc1-c1cc(-c2ccccc2)cc(-c2ccccc2)[n+]1Cc1ccccc1Cl	-8.4	.	52.8*	.	.	38.2	.	.	Apaf-1 inh conf=19.5;Rh110 quench=8.6
CCOC(=O)c1cccc(C2=C(CNC(=O)c3ccc([N+](=O)[O-])cc3)[C@H]3CC[C@@H](C2)N3Cc2ccccc2)c1	.	-1.1	.	-2.2	1.4	.	.	.
O=C(C(=O)N1CCOCC1)c1cn(Cc2ccc(F)cc2)c2ccccc12	0.8	-0.2	0.1	1.2	0.0	45.1*	-3.7	42.3
O=C(C(=O)N1CCOCC1)c1cn(Cc2ccccc2Cl)c2ccccc12	-1.2	0.5	4.2	2.4	-3.1	54.3*	-2.4	53.3*
SMILES	beta cell repl	hiPSC survival	Apaf1 inhib	MPTP block	Granule exo inh	UBC13 polyUb	Casp3 counter	UBC13 conf	others
CCOC(=O)c1c(NC(=O)c2c(N)n(CCCOC)c3nc4ccccc4nc23)sc2c1CCCC2	-4.3	-0.1	-9.6	1.6	0.6	22.5	.	.
COCCCNC(=O)c1c(NC(=O)c2ccccc2)n(Cc2ccccc2)c2nc3ccccc3nc12	-2.2	1.3	33.0	0.0	-3.0	48.7*	-0.7	37.1
COc1ccccc1CCNCc1cccc(C(F)(F)F)c1	-1.6	-0.7	-4.8	-0.9	-2.1	52.0*	-0.4	9.9
CC/C(=N\NC(=O)c1ccccc1Cl)c1c(O)n(C2CCCCC2)c(=O)[nH]c1=O	-0.5	-0.3	5.4	0.2	-5.6	-10.9	.	.
CC(NC(=O)N1CC1(C)C)c1ccccc1 (stereo not drawn)	.	-0.4	.	-2.1	-8.8	.	.	.
CCCCOCCCn1c(N)c(C(=O)OCCOC)c2nc3ccccc3nc21	-3.7	4.7	65.9*	1.2	-5.4	-16.9	.	.	Apaf-1 inh conf=1.6;Rh110 quench=11.6
